Results on 17 compounds are retold here after ChEMBL document CHEMBL3352225, “Bioreductively Activated Reactive Oxygen Species (ROS) Generators as MRSA Inhibitors” (ACS Med Chem Lett, 2014).

Values after ≈ are worked out from the molar mass of the structure shown. Values joined by “and” are separate entries in the source; they are usually repeats but may differ in a detail not shown here. Equal values may be shown once. Active and inactive are the calls of the source. The calls are words filed in the database; no cut-off is given here.

The test system of data set [1] is Staphylococcus aureus. The data set can be described thus: Antimicrobial activity against methicillin-sensitive Staphylococcus aureus ATCC 29213 after 18 to 20 hrs by microbroth dilution technique. Format: functional. The essentials:
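MIC taken as the lowest concentration that prevents visible bacterial growth of MSSA 29213, reported in μg/mL.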

Data set [2] concerns Staphylococcus aureus. In words: Antimicrobial activity against methicillin-resistant Staphylococcus aureus 7425 after 18 to 20 hrs by microbroth dilution technique. Format: functional. The method, boiled down: (§1)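 Broth microdilution MIC, taken as the lowest concentration preventing visible growth. MRSA 33591 was the reference strain and the others were clinical MRSA isolates. Vancomycin was tested alongside as comparator. Values are reported in μg/mL and μM.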
(Broth dilution looks for growth in wells or tubes with falling amounts of substance.)

The subject of data set [3] is Staphylococcus aureus. The data set can be described thus: Antimicrobial activity against methicillin-resistant Staphylococcus aureus 33591 after 18 to 20 hrs by microbroth dilution technique. Format: functional. The method, boiled down: as §1
Data set [4] deals with Staphylococcus aureus. The data set can be described thus: Antimicrobial activity against methicillin-resistant Staphylococcus aureus 7419 after 18 to 20 hrs by microbroth dilution technique. The format is functional. The method, boiled down: as §1
Data set [5] relates to Staphylococcus aureus. In words: Antimicrobial activity against methicillin-resistant Staphylococcus aureus B19506 after 18 to 20 hrs by microbroth dilution technique. Format: functional. The method, boiled down: as §1
Data set [6] relates to Staphylococcus aureus. The data set can be described thus: Antimicrobial activity against methicillin-resistant Staphylococcus aureus K-1 after 18 to 20 hrs by microbroth dilution technique. Format: functional. The method, boiled down:
as §1

The subject of data set [7] is Staphylococcus aureus. In words: Antimicrobial activity against methicillin-resistant Staphylococcus aureus 7386 after 18 to 20 hrs by microbroth dilution technique. Format: functional. The essentials:
as §1

The test system of data set [8] is Staphylococcus aureus. The data set can be described thus: Antimicrobial activity against methicillin-resistant Staphylococcus aureus E9902 after 18 to 20 hrs by microbroth dilution technique. Format: functional. The essentials:
as §1

Data set [9] has as its system Staphylococcus aureus. In words: Antimicrobial activity against methicillin-resistant Staphylococcus aureus E151 after 18 to 20 hrs by microbroth dilution technique. The format is functional. The essentials:
as §1

Data set [10] concerns Staphylococcus aureus. In words: Antimicrobial activity against methicillin-resistant Staphylococcus aureus E288 after 18 to 20 hrs by microbroth dilution technique. The format is functional. The method, boiled down:
as §1

Data set [11] deals with Staphylococcus aureus. The data set can be described thus: Antimicrobial activity against methicillin-resistant Staphylococcus aureus B21838 after 18 to 20 hrs by microbroth dilution technique. The format is functional. The method, boiled down: as §1
Data set [12] relates to Staphylococcus aureus. In words: Antimicrobial activity against methicillin-resistant Staphylococcus aureus B853 after 18 to 20 hrs by microbroth dilution technique. Format: functional. The essentials: as §1
Data set [13] relates to Staphylococcus aureus. In words: Antimicrobial activity against methicillin-resistant Staphylococcus aureus B0085 after 18 to 20 hrs by microbroth dilution technique. Format: functional. The essentials: as §1
The nature of data set [14]: Superoxide generation in buffer at pH 7.4 at 25 uM measured at 1 min interval for 4 mins by luminol-based chemiluminescence assay in presence of DT-diaphorase. The method, boiled down:
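Superoxide from compound plus NQO1 (DT-diaphorase) was followed as a time course by luminol chemiluminescence. The control was compound alone in pH 7.4 buffer.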

Data set [15] can be described thus: Superoxide generation in buffer at pH 7.4 assessed as formation of 2-OH-E+ at 200 to 500 ug/ml measured after 10 mins by dihydroethidium assay in presence of DT-diaphorase. The method, boiled down:
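Compound was incubated with NQO1 (DT-diaphorase). The DHE-derived products 2-OH-E+ (superoxide-specific) and E+ (nonspecific oxidation) were separated and quantified by HPLC. The control was compound in pH 7.4 buffer without enzyme.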

In data set [16] the test system is Staphylococcus aureus. The data set can be described thus: Antimicrobial activity against Staphylococcus aureus assessed as intracellular superoxide generation measured as formation of 2-OH-E+ measured after 1 hr by dihydroethidium assay. Format: functional, organism-based. The essentials:
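Intact S. aureus cells were incubated with DHE across a range of compound concentrations. Products were 2-hydroxyethidium (2-OH-E+), which is superoxide-specific, and ethidium (E+), which comes from nonspecific oxidation. Untreated bacteria served as the control.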

Data set [17] concerns Staphylococcus aureus. The data set can be described thus: Antimicrobial activity against Staphylococcus aureus assessed as extracellular H2O2 generation at 2 ug/ml measured after 60 mins by Amplex Red-based fluorescence assay. Format: functional, organism-based. The essentials:
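S. aureus cells were exposed to compound for 60 min, and H2O2 released into the medium was quantified by Amplex Red fluorescence as a surrogate marker for intracellular ROS. Untreated bacteria served as the control.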

The test system of data set [18] is Staphylococcus aureus. The data set can be described thus: Antimicrobial activity against methicillin-sensitive Staphylococcus aureus ATCC 29213 assessed as intracellular oxidative species generation at 0.5 ug/ml measured after 1 hr by dichlorofluorescein-diacetate fluorescence assay. The format is functional, organism-based.
Data set [19] has as its system Staphylococcus aureus. In words: Induction of DNA damage in methicillin-sensitive Staphylococcus aureus ATCC 29213 assessed as upregulation of RecA expression at 6.7 times MIC measured after 120 mins by PCR analysis. Format: functional, organism-based.
For data set [20], the system named is Staphylococcus aureus. In words: Antimicrobial activity against methicillin-sensitive Staphylococcus aureus ATCC 29213 assessed as growth inhibition at 8 times MIC measured over 3 hrs in presence of thiourea. The format is functional, organism-based.
Data set [21] in a line: Cytotoxicity against human A549 cells after 72 hrs by MTT assay. Format: cell-based. (In general: Formazan colour is commonly taken as a measure of viable cells.)
Data set [22] in a line: Selectivity index, ratio of GI50 for human A549 cells to MIC for methicillin-resistant Staphylococcus aureus 33591.
Data set [23] is described as follows: H2O2 generation in buffer at pH 7.4 at 2 ug/ml measured after 5 mins by Amplex Red-based fluorescence assay in presence of DT-diaphorase.

As to `COc1cc(Cn2c3c(c4ccccc4c2=O)C(=O)c2ccccc2C3=O)cc(OC)c1OC`, the MIC against Staphylococcus aureus [1] was 8 µg/mL (≈ 17.6 µM).
Still for that read-out and setting: the same measure for `O=C1c2ccccc2C(=O)c2c1c1ccccc1c(=O)n2C1CCCCC1`: over 32 µg/mL; for `O=C1c2ccccc2C(=O)c2c1c1ccccc1c(=O)n2Cc1ccc([N+](=O)[O-])cc1`: 8 µg/mL (≈ 19.5 µM).
Turning to `COc1ccc(Cn2c3c(c4ccccc4c2=O)C(=O)c2ccccc2C3=O)cc1`, inhibition of growth with Staphylococcus aureus [1] (MIC) required 32 µg/mL (≈ 80.9 µM).
Compound `CN[C@H](CC(C)C)C(=O)N[C@H]1C(=O)N[C@@H](CC(N)=O)C(=O)N[C@H]2C(=O)N[C@H]3C(=O)N[C@H](C(=O)N[C@H](C(=O)O)c4cc(O)cc(O)c4-c4cc3ccc4O)[C@H](O)c3ccc(c(Cl)c3)Oc3cc2cc(c3O[C@@H]2O[C@H](CO)[C@@H](O)[C@H](O)[C@H]2O[C@H]2C[C@](C)(N)[C@H](O)[C@H](C)O2)Oc2ccc(cc2Cl)[C@H]1O` [VANCOMYCIN] displayed an MIC in the data set with Staphylococcus aureus [2] of 0.12 µg/mL (≈ 0.0828 µM).
In the data set with Staphylococcus aureus [1], `O=C1c2ccccc2C(=O)c2c1c1ccccc1c(=O)n2Cc1ccccc1` registered a minimum inhibitory concentration (MIC) of over 32 µg/mL.
`O=C1c2ccccc2C(=O)c2c1c1ccccc1c(=O)n2Cc1ccccc1C(F)(F)F` came in with a minimum inhibitory concentration (MIC) in the data set with Staphylococcus aureus [1] of over 32 µg/mL.
Same read-out and setting: the figure for `NC[C@H]1O[C@H](O[C@H]2[C@H](O)[C@@H](O[C@H]3O[C@H](CO)[C@@H](O)[C@H](N)[C@H]3O)[C@H](N)C[C@@H]2N)[C@H](N)C[C@@H]1O` [TOBRAMYCIN] is 1 µg/mL (≈ 2.14 µM).
Turning to `CCCn1c2c(c3ccccc3c1=O)C(=O)c1ccccc1C2=O`, in the data set with Staphylococcus aureus [1], the MIC is over 32 µg/mL.
`Cn1c2c(c3ccccc3c1=O)C(=O)c1ccccc1C2=O` had an MIC in the data set with Staphylococcus aureus [1] of 1 µg/mL (≈ 3.46 µM).
Compound `O=C1c2ccccc2C(=O)c2c1c1ccccc1c(=O)n2Cc1ccc(Cl)cc1` yielded an MIC in the data set with Staphylococcus aureus [1] of over 32 µg/mL.
With `C=CCn1c2c(c3ccccc3c1=O)C(=O)c1ccccc1C2=O`, the MIC in the data set on Staphylococcus aureus [1] was over 32 µg/mL.
For the compound `C[C@@H]1O[C@@H]1P(=O)(O)O` [FOSFOMYCIN], the MIC against Staphylococcus aureus [1] was found to be 8 µg/mL (≈ 57.9 µM).
In the data set with Staphylococcus aureus [1], `CCn1c2c(c3ccccc3c1=O)C(=O)c1ccccc1C2=O` gave a minimum inhibitory concentration (MIC) of over 32 µg/mL.
On to `C#CCn1c2c(c3ccccc3c1=O)C(=O)c1ccccc1C2=O`, for which the MIC against Staphylococcus aureus [1] is 0.5 µg/mL (≈ 1.6 µM); against Staphylococcus aureus [3] it was 0.5 µg/mL and 1.6 µM; in the data set on Staphylococcus aureus [4] it was 0.12 µg/mL and 0.38 µM; in the data set on Staphylococcus aureus [5], 0.06 µg/mL and 0.19 µM; with Staphylococcus aureus [6], 0.25 µg/mL and 0.8 µM; against Staphylococcus aureus [2], 0.12 µg/mL and 0.38 µM. Further, the minimum inhibitory concentration (MIC) with Staphylococcus aureus [7] is 1 µg/mL and 3.19 µM; in the data set with Staphylococcus aureus [8], 0.5 µg/mL and 1.6 µM; in the data set on Staphylococcus aureus [9] it was 0.5 µg/mL and 1.6 µM; with Staphylococcus aureus [10], 0.5 µg/mL and 1.6 µM; against Staphylococcus aureus [11], 0.5 µg/mL and 1.6 µM; against Staphylococcus aureus [12], 1 µg/mL and 3.19 µM. In the data set with Staphylococcus aureus [13], the MIC is 0.5 µg/mL and 1.6 µM. Further, the result (in data set [14]; in [15]; with Staphylococcus aureus [17]; in the data set on Staphylococcus aureus [18]; with Staphylococcus aureus [19]; in data set [23]) was Active. In the data set with Staphylococcus aureus [16], the Activity entry is “Dose-dependent effect”. In the data set on Staphylococcus aureus [20], the “growth inhibition (GI)” value was “inactive”. In data set [21], the GI50 at 72 h was found to be 8.6 µM. The “Selectivity Index” value in data set [22] is recorded as over 5.
In the data set with Staphylococcus aureus [1], `O=C1c2ccccc2C(=O)c2c1c1ccccc1c(=O)n2Cc1ccc(C(F)(F)F)cc1` gave an MIC of over 32 µg/mL.
In the data set on Staphylococcus aureus [1], `COC(=O)Cn1c2c(c3ccccc3c1=O)C(=O)c1ccccc1C2=O` registered an MIC of over 32 µg/mL.

As usually defined, the MIC is the least concentration at which growth counts as inhibited. The low end stands for greater potency, the high end for weaker potency. Broadly, the GI50 is the concentration at which growth is held to half of that of the control. A higher GI50 goes with less potent growth inhibition.
